Among the data in ChEMBL document CHEMBL1154144, “Semisynthesis and antiplasmodial activity of the quinoline alkaloid aurachin E” (J Nat Prod, 2008) are IC50, Activity and ED90 values, retold here.

Experiment [1] is described as follows: Inhibition of respiration in bovine heart submitochondrial particles assessed as NADH oxidation. The class given is functional, Bos taurus.
Experiment [2] relates to Plasmodium falciparum. As to the kind of experiment: Antiplasmodial activity against Plasmodium falciparum D6 clone after 48 hrs. In kind it is functional, organism-based. The following applies: D6, 48 h.
In experiment [3] the test system is Plasmodium falciparum. The experiment in a line: Antiplasmodial activity against Plasmodium falciparum W2 after 48 hrs. The class given is functional, organism-based. The following applies: W2, 48 h.
A further experiment concerns L929. As to the kind of experiment: Cytotoxicity against mouse L929 cells after 5 days by MTT assay. The class given is cell-based. As to conditions: L929, 120 h. The procedure, abridged: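 L929 mouse fibroblasts were exposed to serial compound dilutions, and metabolic activity was read by MTT after 5 days.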
In experiment [4] the test system is Plasmodium berghei. As to the kind of experiment: Antimalarial activity against Plasmodium berghei infected in mice (Mus musculus) at 100 mg/kg. The class given is functional.
For experiment [5], the system named is Plasmodium berghei. The experiment in a line: Antimalarial activity against Plasmodium berghei infected in mice (Mus musculus).

SMILES strings stand for the structures. Values after ≈ are worked out from the molar mass of the structure shown. Active and inactive are the calls of the source. The calls are words filed in the database; no cut-off is given here.

What is called IC50 is the concentration needed to halve the response being measured. Take `C[C@@H]1CC[C@H]2[C@@H](C)C(=O)O[C@@H]3O[C@@]4(C)CC[C@@H]1[C@]32OO4` [ARTEMISININ]: the IC50 in experiment [1] was greater than 8.1 µg/mL; in the experiment with Plasmodium falciparum [2], 0.0011 µg/mL (≈ 0.0039 µM); in the experiment with Plasmodium falciparum [3], 0.00043 µg/mL (≈ 0.00152 µM); with L929, greater than 40 µg/mL.
In the case of `CC(C)=CCC/C(C)=C/CCC(C)(O)C1Cc2c(c(C)[n+]([O-])c3ccccc23)O1` (stereo not drawn) [AURACHIN A], the IC50 in experiment [1] is 0.028 µg/mL (≈ 0.0708 µM); in the experiment with Plasmodium falciparum [2] it was greater than 12 µg/mL; with Plasmodium falciparum [3], greater than 12 µg/mL; in the experiment with L929, 1.4 µg/mL (≈ 3.54 µM).
With `CC(C)=CCC/C(C)=C/CC/C(C)=C/Cc1c(O)c(C)[n+]([O-])c2ccccc12` [AURACHIN B], the IC50 in experiment [1] worked out at 0.014 µg/mL (≈ 0.0369 µM); in the experiment on Plasmodium falciparum [2] it was 0.078 µg/mL (≈ 0.206 µM); with Plasmodium falciparum [3], 0.036 µg/mL (≈ 0.0949 µM); with L929, 3.2 µg/mL (≈ 8.43 µM).
Taken in the same sequence, the figures for `CC(C)=CCC/C(C)=C/CC/C(C)=C/Cc1c(C)n(O)c2ccccc2c1=O` [AURACHIN C] were 0.016 µg/mL (≈ 0.0422 µM), 0.0009 µg/mL (≈ 0.00237 µM), 0.026 µg/mL (≈ 0.0685 µM) and 1.8 µg/mL (≈ 4.74 µM).
The like results for `CC(C)=CCC/C(C)=C/CC/C(C)=C/Cc1c(C)[nH]c2ccccc2c1=O` [AURACHIN D] were, in that order, 0.018 µg/mL (≈ 0.0495 µM), 0.25 µg/mL (≈ 0.688 µM), 0.37 µg/mL (≈ 1.02 µM) and 1.3 µg/mL (≈ 3.58 µM).
For `CC(C)=CCC/C(C)=C/CC/C(C)=C/Cc1c(C)n2c(=O)[nH]c3cccc(c1=O)c32` [AURACHIN E], the IC50 in experiment [1] was found to be 1.1 µg/mL (≈ 2.72 µM); with Plasmodium falciparum [2] it was 0.0004 µg/mL (≈ 0.000989 µM); with Plasmodium falciparum [3], 0.013 µg/mL (≈ 0.0321 µM); in the experiment with L929 it was 25 µg/mL (≈ 61.8 µM). Also, the outcome in the experiment with Plasmodium berghei [4] was inactive.
As for `CCN(CC)CCCC(C)Nc1ccnc2cc(Cl)ccc12` (stereo not drawn) [CHLOROQUINE], the IC50 in experiment [1] was greater than 8.1 µg/mL; in the experiment on L929 it was 14 µg/mL (≈ 43.8 µM). In addition, in the experiment with Plasmodium berghei [5], the ED90 was 2.8 mg/kg.
